In the library only some 2.4% were active in any assay of this set; here they are far more common.
Runt-SMMHC FRET = Runt domain-CBFb-SMMHC interaction inhibition; Q01196+Q13951; Cerulean-Runt/Venus-CBFb-SMMHC FRET ratio 530/480, 1 h; inhibition, % at 20 µM; 220,000 compounds, 0.74% hits; AID 1434;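 active means mean inhibition across duplicate retests at 20 µM reaching about 50%, limit read from the data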;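 further: 0% = DMSO wells and 100% = wells with excess untagged CBFb-SMMHC; inhibitors lower the FRET ratio by blocking Runt binding to CBFb-SMMHC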
Target sequence (Q01196 whole entry, looked up, the tested form may be a part): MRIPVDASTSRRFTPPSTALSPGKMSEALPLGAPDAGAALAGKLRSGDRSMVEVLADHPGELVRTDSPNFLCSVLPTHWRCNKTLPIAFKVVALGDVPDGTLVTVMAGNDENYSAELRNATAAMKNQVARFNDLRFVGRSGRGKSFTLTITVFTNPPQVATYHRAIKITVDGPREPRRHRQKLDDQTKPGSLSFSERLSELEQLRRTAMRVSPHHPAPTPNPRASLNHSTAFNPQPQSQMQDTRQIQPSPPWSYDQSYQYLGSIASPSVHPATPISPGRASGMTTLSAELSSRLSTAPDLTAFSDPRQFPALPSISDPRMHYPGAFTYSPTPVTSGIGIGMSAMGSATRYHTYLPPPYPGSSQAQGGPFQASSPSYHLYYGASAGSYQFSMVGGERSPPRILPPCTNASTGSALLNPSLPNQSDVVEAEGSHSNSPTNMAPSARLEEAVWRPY
Target sequence (Q13951 whole entry, looked up, the tested form may be a part): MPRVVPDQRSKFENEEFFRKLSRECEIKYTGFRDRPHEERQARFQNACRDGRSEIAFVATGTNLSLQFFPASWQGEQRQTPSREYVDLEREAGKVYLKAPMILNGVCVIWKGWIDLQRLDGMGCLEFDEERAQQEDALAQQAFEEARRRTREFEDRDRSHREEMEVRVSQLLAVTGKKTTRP
EBV gp42 block = blocks Epstein-Barr virus glycoprotein 42 binding. Fluorescence polarization binding assay, mP read-out. 220,000 compounds, 0.42% hits. inhibition, % (tested at 21.74 µM). Q1HVG2; in the data active means inhibition above about 50%
LANA-H2A inh = blocks KSHV LANA binding to histone H2A/H2B; Q9QR71; 320,000 compounds, 0.6% hits; inhibition, % (concentration not given with the values); cell-free LANA-H2A/H2B peptide, fluorescence polarization; in the data active means inhibition mostly above about 10%, no sharp cut-off; inactive means mostly below about 6.7%
Runt-CBFb FRET = inhibitors of human RUNX1 Runt domain binding to CBFb | Cerulean-Runt/Venus-CBFb FRET ratio 530/480, 1 h | inhibition, % at 20 µM | 220,000 compounds, 0.46% hits;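 active means inhibition over about 50% at 20 µM in the single-dose screen, limit read from the data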;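 further: 0% = DMSO wells and 100% = excess unlabeled CBFb competitor control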
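Doses: 20 µM compound in 1% DMSO | Material: Cerulean-labeled Runt domain protein | Amount: Each fluorescent fusion protein 100 nM | Schedule: Two 1 h room-temperature incubations shielded from light | Measured by: FRET fluorescence | Evaluation: Loss of energy transfer signal | Controls: Unlabeled CBFb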
RanGTP-Imp inh = inhibitors of RanGTP-importin-beta interaction, primary screen, biochemical, FRET, CFP-Ran, YFP-importin-beta, homogeneous. 300,000 compounds, 1.1% hits. inhibition, % (test concentration not listed). cell-free CFP-Ran/YFP-importin-beta FRET ratio;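 active means more than half of the replicate wells show a fall in the fluorescence ratio signal beyond about 16%, limit read from the data, passing the limit was not always enough; inconclusive means exactly half of the replicate wells pass the set limit; inactive means fewer than half of replicates pass the limit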;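 further: 0% = DMSO wells and 100% = Ran loaded with GDP instead of GTP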
MEX-5 binding = C. elegans MEX-5 TCR-2 RNA binding activity | activity score (negative = inhibition of binding), % at 10 µM | Q9XUB2 | 300,000 compounds, 0.38% hits | AID 1832 | MEX-5/FITC-TCR2 RNA binding, fluorescence polarization; active compounds read low;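 active means inhibition past about -25% in most replicates, and total fluorescence under double the plate's negative control median, limit read from the data; inconclusive means replicates evenly split on the limit, or fluorescence at least double controls; inactive means too little inhibition in most replicates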;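 further: 0% = DMSO and -100% = 5 µM competing unlabeled TCR2 RNA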
The depositor's hits bear a star.

For CCOc1ccc(CNCc2ccccc2Cl)cc1 the results were Runt-SMMHC FRET 0, EBV gp42 block 5, LANA-H2A inh 1, Runt-CBFb FRET 0, RanGTP-Imp inh 4 and MEX-5 binding 0.
For CCOc1ccccc1N1CCN(C(=O)c2ccccc2OCc2c(C)noc2C)CC1 the results were LANA-H2A inh -1.
For CC(C)COC(=O)C(C#N)c1nc2ccccc2nc1N1CCN(Cc2ccccc2)CC1 (configuration not stated) the results were Runt-SMMHC FRET 53, EBV gp42 block -3, LANA-H2A inh 3, Runt-CBFb FRET 27, RanGTP-Imp inh inconclusive and MEX-5 binding -7.
`C=C1CCN([C@@H](CC(C)C)C(=O)N2CCCC2)S(=O)(=O)c2ccccc21` gave LANA-H2A inh 4, RanGTP-Imp inh -12 and MEX-5 binding -2.
CCOC(=O)C1CCN(C(=O)c2sc3nc(-c4ccc(F)cc4)cn3c2C)CC1 was read as Runt-SMMHC FRET -2, EBV gp42 block -6, LANA-H2A inh 137*, Runt-CBFb FRET -4, RanGTP-Imp inh 7 and MEX-5 binding 0.
O=C(O)c1cccc(Cn2c(Cl)c(/C=N/NC(=O)c3ccccc3O)sc2=O)c1 was read as Runt-SMMHC FRET -3, EBV gp42 block -13, LANA-H2A inh 15*, Runt-CBFb FRET 0, RanGTP-Imp inh -1 and MEX-5 binding -4.
For Cc1cc(C)cc(-n2ccnc2SCC(=O)c2c(N)n(C3CC3)c(=O)[nH]c2=O)c1 the results were LANA-H2A inh -3.
For N#Cc1ccccc1NCc1ccccc1 the results were Runt-SMMHC FRET 2, EBV gp42 block -19, LANA-H2A inh 15*, Runt-CBFb FRET -2, RanGTP-Imp inh -1 and MEX-5 binding 3.
Screening COc1ccc(S(=O)(=O)N2CCOC2CNC(=O)C(=O)NCc2ccccc2OC)cc1 (configuration not stated) returned LANA-H2A inh 100*, RanGTP-Imp inh 5 and MEX-5 binding -3.
`Nc1ncnc(NNC(=O)CNC(=O)c2c(F)cccc2Cl)c1[N+](=O)[O-]` gave Runt-SMMHC FRET 1, EBV gp42 block -6, LANA-H2A inh 2, Runt-CBFb FRET -2, RanGTP-Imp inh 4 and MEX-5 binding -66*.
For COc1ccc(C(=O)Nc2ccnn2C2CCN(CC3CC=CCC3)CC2)cc1 (configuration not stated) the results were LANA-H2A inh 16*, RanGTP-Imp inh 0 and MEX-5 binding -1.
Screening O=C(NC1CCCCCC1)c1ccc(-n2cnnc2)cc1 returned LANA-H2A inh 4, RanGTP-Imp inh -2 and MEX-5 binding -2.
Cc1cc(C)c2c(N)c(C(=O)c3ccc(Cl)c(Cl)c3)sc2n1 was read as Runt-SMMHC FRET -40, EBV gp42 block 16, LANA-H2A inh 4, RanGTP-Imp inh -5 and MEX-5 binding 0.
Cc1ccccc1C(=O)Oc1cc(N)n(S(=O)(=O)c2ccccc2)n1 was read as Runt-SMMHC FRET -2, EBV gp42 block 6, LANA-H2A inh -1, Runt-CBFb FRET -2, RanGTP-Imp inh 0 and MEX-5 binding -2.
For Cn1c(=O)c2nc(NCc3ccccc3)cnc2n(C)c1=O the results were Runt-SMMHC FRET 38, EBV gp42 block 20, LANA-H2A inh -3, Runt-CBFb FRET 12, RanGTP-Imp inh 75* and MEX-5 binding -7.
Screening CCOCCCn1c(=NC(C)=O)c(C(=O)OCC)cc2c(=O)n3ccccc3nc21 returned Runt-SMMHC FRET 63*, EBV gp42 block -12, LANA-H2A inh 1, Runt-CBFb FRET 52*, RanGTP-Imp inh 77* and MEX-5 binding 2.
Screening CC1(C)NC(=O)N(CC(=O)OCC(=O)Nc2sccc2C#N)C1=O returned Runt-SMMHC FRET -3, EBV gp42 block 26, LANA-H2A inh 1, Runt-CBFb FRET 0, RanGTP-Imp inh 1 and MEX-5 binding -16.
For Cc1ccc(CN2CCN(C/C=C/c3ccc(F)cc3)CC2CCO)o1 (configuration not stated) the results were Runt-SMMHC FRET 2, EBV gp42 block -18, LANA-H2A inh 3, Runt-CBFb FRET 3, RanGTP-Imp inh 4 and MEX-5 binding -1.
`Cc1ccc(NC(=O)COC(=O)c2c(-c3ccccc3)noc2C)c(C)c1` gave LANA-H2A inh 0.
For O=C(CN1C(=O)CSc2ccc(S(=O)(=O)N3CCOCC3)cc21)NCCCN1CCOCC1 the results were Runt-SMMHC FRET -2, EBV gp42 block -16, LANA-H2A inh 2, Runt-CBFb FRET -1, RanGTP-Imp inh 151* and MEX-5 binding 1.
Screening COc1cccc(N=Nc2c(=O)[nH]n3c(=O)c4c([nH]c23)CCC4)c1 returned Runt-SMMHC FRET -8, EBV gp42 block 0, LANA-H2A inh -10, Runt-CBFb FRET -13, RanGTP-Imp inh 6 and MEX-5 binding -4.
Screening CCC(C)NCCOc1ccc(C(C)(C)c2ccccc2)cc1 (configuration not stated) returned Runt-SMMHC FRET -5, EBV gp42 block -2, LANA-H2A inh 14*, Runt-CBFb FRET -2, RanGTP-Imp inh 8 and MEX-5 binding 0.
`CC(=O)Nc1ccc(S(=O)(=O)NCCC(=O)OCc2nc(N)nc(Nc3ccccc3C)n2)cc1` gave LANA-H2A inh 157* and MEX-5 binding -1.
For O=c1oc2c(CN3CCOCC3)c(O)ccc2c2c1CCCC2 the results were Runt-SMMHC FRET 66*, EBV gp42 block -6, LANA-H2A inh 4, Runt-CBFb FRET 42, RanGTP-Imp inh 33* and MEX-5 binding 0.
COc1ccc(CNC(=O)CCc2nc3cc(S(=O)(=O)N(C)C)ccc3n2C)cc1OC was read as Runt-SMMHC FRET 3, EBV gp42 block -8, LANA-H2A inh 1, Runt-CBFb FRET 0, RanGTP-Imp inh 1 and MEX-5 binding -1.
`COc1ccc(Cn2c(/C=C/c3ccccc3)nc3ccccc32)cc1` gave Runt-SMMHC FRET -4, EBV gp42 block -6, LANA-H2A inh 1, Runt-CBFb FRET 0, RanGTP-Imp inh 28* and MEX-5 binding -1.

Screens deposited in PubChem BioAssay by several laboratories.
